Source: PubChem (Johns Hopkins Ion Channel Center)
TRPC6 inhibitor: inhibitors of mouse TRPC6 channel | actives 1.1% (n = 310,000) | AID 2553 | B-score at 10 µM | HEK293-TRPC6, membrane potential dye, ACh-evoked depolarization; active compounds read low | Q61143;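 active = B-score under library mean minus 3 SD, initial fluorescence not abnormally high, positive integrated signal ratio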;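 also: B-score derived from integrated fluorescence ratio over the kinetic read; more negative B-score means stronger inhibition of depolarization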
TRPC4 act: activators of mouse TRPC4 channel; HEK293 TRPC4beta/mu-opioid, Fluo4 calcium fluorescence; active compounds read high; B-score at 10 µM; actives 0.49% (n = 310,000); AID 2237;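 active = B-score above 5 SD of library B-scores, and initial fluorescence ratio not above library mean plus 5 SD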;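 also: positive B-score marks a calcium rise read as TRPC4 activation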
Target sequence (Q9QUQ5 whole entry, looked up): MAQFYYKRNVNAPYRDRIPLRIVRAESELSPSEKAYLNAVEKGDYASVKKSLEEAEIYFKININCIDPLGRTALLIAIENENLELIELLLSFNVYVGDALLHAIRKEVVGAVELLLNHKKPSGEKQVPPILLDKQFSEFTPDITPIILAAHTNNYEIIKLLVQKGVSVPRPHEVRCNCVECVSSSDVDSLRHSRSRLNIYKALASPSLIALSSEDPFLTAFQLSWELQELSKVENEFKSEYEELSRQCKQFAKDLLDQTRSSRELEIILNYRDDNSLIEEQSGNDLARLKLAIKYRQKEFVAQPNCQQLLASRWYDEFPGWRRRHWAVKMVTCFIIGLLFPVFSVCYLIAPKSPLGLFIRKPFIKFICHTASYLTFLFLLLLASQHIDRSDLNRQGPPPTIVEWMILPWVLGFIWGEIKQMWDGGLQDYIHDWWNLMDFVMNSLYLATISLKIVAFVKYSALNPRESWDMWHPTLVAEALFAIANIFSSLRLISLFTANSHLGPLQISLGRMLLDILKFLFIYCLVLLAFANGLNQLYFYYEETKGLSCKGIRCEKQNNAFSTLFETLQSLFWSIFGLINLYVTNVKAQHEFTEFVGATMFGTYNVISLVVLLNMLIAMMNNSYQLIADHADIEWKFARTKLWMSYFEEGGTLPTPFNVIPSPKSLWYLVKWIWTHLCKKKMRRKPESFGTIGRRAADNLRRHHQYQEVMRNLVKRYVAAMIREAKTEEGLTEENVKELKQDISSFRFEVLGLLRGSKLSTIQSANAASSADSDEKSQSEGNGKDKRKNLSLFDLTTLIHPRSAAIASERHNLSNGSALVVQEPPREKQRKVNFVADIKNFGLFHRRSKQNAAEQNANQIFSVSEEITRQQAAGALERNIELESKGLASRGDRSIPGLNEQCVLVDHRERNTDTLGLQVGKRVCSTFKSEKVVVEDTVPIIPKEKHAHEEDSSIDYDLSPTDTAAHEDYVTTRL
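Assay system: HEK293 stable line with TRPC4beta plus mu-opioid receptor. Times: dye 45 min RT, read 110 s. Measured by: kinetic Fluo4 calcium fluorescence. Measure: B score of integrated ratio. Controls: assay buffer as low control, maximal DAMGO as high control.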
TRPC4 block: inhibitors of mouse TRPC4 channel; Q9QUQ5; B-score at 10 µM; actives 0.39% (n = 300,000); HEK293 TRPC4beta/mu-opioid, DAMGO-evoked Fluo4 calcium flux; active compounds read low;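 active = B-score over 3 SD under the library average, no early fluorescence shift, positive overall ratio signal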
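Assay system: HEK293 cells with stable TRPC4beta plus mu-opioid receptor expression; Probe or stimulus: DAMGO in two steps, submaximal then maximal; Dosing: single-point compound dosing; Measured by: Fluo4 calcium-dye fluorescence, kinetic read; Read-out basis: B score from integrated Fluo4 fluorescence ratio.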
TRPC6 act: activators of mouse TRPC6 channel | Q61143 | HEK293-TRPC6 membrane potential dye fluorescence; active compounds read high | B-score at 10 µM | AID 2550 | actives 0.13% (n = 310,000);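 active = B-score of the integrated fluorescence ratio above library mean plus 3 SD, and starting fluorescence ratio within library mean plus 5 SD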;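 also: higher score means more depolarization so channel activation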
TRPC4 PAM: TRPC4 (mouse) allosteric potentiation; B-score at 10 µM; AID 2227; HEK293 TRPC4beta/mu-opioid, DAMGO EC20, Fluo-4 Ca2+ flux; active compounds read high; actives 0.42% (n = 310,000);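 active = B-score of calcium response area above 5 SD of library B-scores, with initial fluorescence ratio within 5 SD of library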
TRPC4 sel inh 2: second check of whether TRPC6 inhibitors also affect mouse TRPC4 | shares compounds with TRPC6 inhibitor | HEK293 TRPC4/MOR, membrane potential dye fluorescence; channel activated by saturating DAMGO dose | inhibition, % at 10 µM | actives 42% (n = 920) | AID 2776;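 active = compounds whose fluorescence signal differed from control wells by over 3 SD, either direction, in both duplicate plates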
TRPC4 spec: tests whether TRPC6 inhibitors also affect mouse TRPC4. shares compounds with TRPC6 inhibitor. HEK293 TRPC4/mu-opioid, membrane potential fluorescence. activity change, negative = inhibition, % at 10 µM. actives 61% (n = 920);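 active = rise or fall in signal beyond 3 SD of buffer-only wells in both replicate plates, either sign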;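 also: integrated kinetic ratio of fluorescence range over baseline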
HEK293 MPD ctr 2-1: parental HEK293 nonspecific activity of TRPC6 inhibitors, second screen; shares compounds with TRPC6 inhibitor; parental HEK293 membrane potential dye fluorescence; maximal acetylcholine challenge after compound addition; signal change vs control, % at 10 µM; actives 31% (n = 920); AID 2779;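 active = membrane potential signal moving either way by over 3 SD of the maximum-effect control, in both duplicate plates, meaning non-specific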
HEK293 MPD ctr-1: checks TRPC6 inhibitor effects in parental HEK293 cells | membrane potential signal change, % at 10 µM | parental HEK293 membrane potential dye fluorescence | actives 60% (n = 920) | shares compounds with TRPC6 inhibitor;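 active = membrane potential signal shifting up or down by more than 3 SD of buffer-only wells, on both duplicate plates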
HEK293 MPD ctr-2: checks TRPC6 modulator effects in parental HEK293 cells. shares compounds with TRPC6 inhibitor. membrane potential signal change, % at 10 µM. membrane potential dye fluorescence. actives 51% (n = 2,400);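 active = membrane potential signal moves up or down beyond 5 SD from buffer-only wells, on both duplicate plates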
HEK293 MPD ctr 2-2: parental HEK293 nonspecific activity of TRPC6 modulators, second screen | shares compounds with TRPC6 inhibitor | actives 14% (n = 2,400) | inhibition, % at 10 µM | AID 488926 | membrane potential dye fluorescence; after compound, maximal acetylcholine stimulation;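 active = membrane potential signal drops by more than 5 SD from the mean control signal, in both duplicate plates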
TRPC4 ctr mod: tests whether TRPC6 modulators also affect mouse TRPC4; shares compounds with TRPC6 inhibitor; HEK293 TRPC4/mu-opioid, membrane potential fluorescence; percent change from control (negative = decrease, positive = increase), % at 10 µM; AID 488927; actives 69% (n = 2,400);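 active = membrane potential signal moved up or down beyond 5 SD of buffer control wells, in both duplicate plates, actives on both sides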
TRPC4 ctr inh 2: second check of whether TRPC6 modulators also affect mouse TRPC4 | shares compounds with TRPC6 inhibitor | HEK293 TRPC4/mu-opioid, membrane potential dye fluorescence; stimulated with maximal-effect DAMGO | inhibition, % at 10 µM | actives 55% (n = 2,400) | AID 488928;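 active = drop in membrane potential signal beyond 5 SD of the control wells in both duplicate plates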;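 also: TRPC4 counter screen for TRPC6 hits run under conditions tuned for TRPC6 not TRPC4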
TRPC6 inh conf: confirmation of mouse TRPC6 inhibitors. shares compounds with TRPC6 inhibitor. HEK293-TRPC6, membrane potential dye, ACh-evoked depolarization. inhibition, % at 10 µM. actives 43% (n = 3,300). AID 488960;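 active = fluorescence ratio falls more than 5 SD below the full-stimulation control mean, in both duplicate runs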;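 also: integrated fluorescence ratio of peak minus minimum over baseline after agonist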
TRPC6 act confirm: confirmation of mouse TRPC6 activators. activation, % at 10 µM. HEK293-TRPC6 membrane potential dye fluorescence, FDSS. actives 11% (n = 2,800). shares compounds with TRPC6 inhibitor;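 active = ratio signal rise beyond 5 SD above unstimulated control wells' mean, seen in both duplicate runs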
Of the large screens only hits and unclear results are named; the others gave an inactive call (follow-up assays come after a bar, where shown). Hits are enriched below; roughly 2.3% of the tested compounds scored in any of these assays.

Cc1nnc(SCCn2c(N3CCN(Cc4ccccc4)CC3)nc3c2c(=O)[nH]c(=O)n3C)s1	TRPC6 inhibitor -7.77 | HEK293 MPD ctr-2 -278.5% | HEK293 MPD ctr 2-2 inactive | TRPC4 ctr mod -43.5% | TRPC4 ctr inh 2 inactive | TRPC6 inh conf inactive | TRPC6 act confirm inactive
Cc1cc(NC(=O)COC(=O)CCNS(=O)(=O)c2ccccc2)n(-c2ccccc2)n1	none
Cc1ccc(-c2cc3nc(C)cc(NCc4ccco4)n3n2)cc1	none
O=C(NC1CCCCC1)c1cc(-c2ccccc2O)on1	none
COc1ccc(-c2c[n+]3c(n2-c2ccccc2)SCC3)cc1OC	none
COc1cc(NC(=O)CC2NCCNC2=O)cc(OC)c1 (stereo not given)	TRPC6 inhibitor -6.1 | HEK293 MPD ctr-2 inactive | HEK293 MPD ctr 2-2 inactive | TRPC4 ctr mod inactive | TRPC4 ctr inh 2 inactive | TRPC6 inh conf inactive | TRPC6 act confirm inactive
C=Cn1ccnc1CC(O)c1ccc(OC)cc1 (stereo not given)	none
CCOC(=O)c1c(NC(=O)c2cccc(N3C(=O)CCC3=O)c2)sc2c1CCN(CC)C2	TRPC6 inhibitor -6.3 | HEK293 MPD ctr-2 inactive | HEK293 MPD ctr 2-2 inactive | TRPC4 ctr mod inactive | TRPC4 ctr inh 2 28% | TRPC6 inh conf inactive | TRPC6 act confirm inactive
COc1ccc(CN(CCN(C)C)c2ccccn2)cc1	none
Cc1ccc(CNC(=O)CSc2nc3c(sc4ccccc43)c(=O)n2CCCN2CCCC2)cc1	TRPC6 inhibitor -5.8 | HEK293 MPD ctr-2 inactive | HEK293 MPD ctr 2-2 inactive | TRPC4 ctr mod 8.0% | TRPC4 ctr inh 2 69% | TRPC6 inh conf 43% | TRPC6 act confirm inactive
COc1cc(CCC(=O)N2CCN(c3ncccn3)CC2)cc(OC)c1OC	none
CCN(CC)S(=O)(=O)c1ccc2c(c1)c(=O)c(C(=O)NCCN(C)CCc1ccccc1)cn2C	TRPC6 inhibitor -5.4 | HEK293 MPD ctr-2 -64% | HEK293 MPD ctr 2-2 inactive | TRPC4 ctr mod -17% | TRPC4 ctr inh 2 63% | TRPC6 inh conf inactive | TRPC6 act confirm inactive
COc1cc(C)ccc1NC(=O)c1ccc(S(=O)(=O)N2CCOCC2)cc1	TRPC6 inhibitor -6.1 | HEK293 MPD ctr-2 inactive | HEK293 MPD ctr 2-2 inactive | TRPC4 ctr mod inactive | TRPC4 ctr inh 2 inactive | TRPC6 inh conf inactive | TRPC6 act confirm inactive
CCc1ccc(OCC(=O)NNC(=S)NC(=O)C2CCCCC2)c(Br)c1	none
Cc1ccc(NC(=O)NCc2ccccn2)cc1Cl	none
O=C(c1ccco1)N1CCN(c2ccnc3cc(Cl)ccc23)CC1	TRPC6 inhibitor -5.1 | HEK293 MPD ctr-2 -160% | HEK293 MPD ctr 2-2 inactive | TRPC4 ctr mod -26% | TRPC4 ctr inh 2 37% | TRPC6 inh conf inactive | TRPC6 act confirm inactive
Cc1ccc(-c2csc(N(CCCN3CCOCC3)C(=O)c3ccco3)n2)cc1	none
COc1ccc(CCn2c(=N)c(C(=O)NCc3ccco3)cc3c(=O)n4ccccc4nc32)cc1	TRPC6 inhibitor -5.9 | HEK293 MPD ctr-2 -164% | HEK293 MPD ctr 2-2 inactive | TRPC4 ctr mod -36% | TRPC4 ctr inh 2 inactive | TRPC6 inh conf inactive | TRPC6 act confirm inactive
COc1cccc(-c2cccc(NC(=O)C3CCN(Cc4ccc(C)o4)CC3)c2)c1	TRPC6 inhibitor -5.3 | HEK293 MPD ctr-2 128% | HEK293 MPD ctr 2-2 inactive | TRPC4 ctr mod 18% | TRPC4 ctr inh 2 44% | TRPC6 inh conf inactive
COc1ccc(OC)c2c(C)cc(NCCN3CCOCC3)nc12	TRPC6 inhibitor -8.88 | HEK293 MPD ctr-2 -276.5% | HEK293 MPD ctr 2-2 69.5% | TRPC4 ctr mod -36.5% | TRPC4 ctr inh 2 67.5% | TRPC6 inh conf 72.5% | TRPC6 act confirm inactive
N#CCCn1cc(C(=O)Nc2cccc(C(=O)O)c2)c(-c2ccc(Cl)cc2)n1	none
Cc1cc(C)c(OCCCNC2CCCC2)c(Br)c1	TRPC6 inhibitor -5.4, TRPC6 act 12 | HEK293 MPD ctr-2 201% | HEK293 MPD ctr 2-2 inactive | TRPC4 ctr mod 43% | TRPC4 ctr inh 2 54% | TRPC6 inh conf inactive | TRPC6 act confirm 94%
COc1cc(/C=C(\C#N)c2nc3ccccc3[nH]2)cc(OC)c1O	TRPC6 inhibitor -5.3, TRPC6 act 14 | HEK293 MPD ctr-2 612% | HEK293 MPD ctr 2-2 inactive | TRPC4 ctr mod 100% | TRPC4 ctr inh 2 58% | TRPC6 inh conf inactive | TRPC6 act confirm inactive
CN(C)CCn1c(C(=O)Nc2ccccc2)cc2ccccc21	TRPC6 inhibitor -7.83 | TRPC4 sel inh 2 48.5% | TRPC4 spec -17.1% | HEK293 MPD ctr 2-1 inactive | HEK293 MPD ctr-1 -235.0% | TRPC6 inh conf inactive | TRPC6 act confirm inactive
CC(C)n1c(SCC(=O)NCc2ccco2)nnc1C1CC1	none
Cc1nccn1CCc1n[nH]c(=S)n1Cc1ccccc1	TRPC6 inhibitor -6.5 | HEK293 MPD ctr-2 inactive | HEK293 MPD ctr 2-2 inactive | TRPC4 ctr mod inactive | TRPC4 ctr inh 2 inactive | TRPC6 inh conf 69% | TRPC6 act confirm inactive
Cc1cccc(CNc2ncc(-c3cccc([N+](=O)[O-])c3)n2C)c1	TRPC6 inhibitor -5.9 | HEK293 MPD ctr-2 -74% | HEK293 MPD ctr 2-2 inactive | TRPC4 ctr mod -26% | TRPC4 ctr inh 2 57% | TRPC6 inh conf inactive | TRPC6 act confirm inactive
